# Shown are actives, neighbours in structure and some others; about 2.3% of the full set was active somewhere.
# STEP inh = STEP phosphatase inhibitors, primary screen, biochemical, fluorescence intensity, uHTS. recombinant STEP, OMFP fluorogenic substrate. inhibition, % at 20 µM. actives 0.25% (n = 360,000);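 active = inhibition at 20 µM, scaled per plate between control wells, above about 37%, limit read from the data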;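 also: 0% = DMSO with enzyme and substrate and 100% = substrate only without enzyme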
#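 Also added – OMFP at 25 µM · Test system – STEP tyrosine phosphatase · Technique – FITC-channel fluorescence of OMFP product · Schedule – 20 min at room temperature, dark · Evaluation – control-normalized % inhibition with plate pattern correction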
# DNMT1 block = human DNMT1 methyltransferase inhibitors, primary screen, biochemical, molecular beacon, fluorescence, HinP1I cleavage, uHTS; actives 0.83% (n = 360,000); inhibition (reported as % activation of signal), % at 10 µM; in the data active = inhibition above about 50%
# NadD block = inhibitors of S. aureus NadD, primary screen, biochemical, colorimetric, uHTS. Nicotinate-nucleotide adenylyltransferase NadD (Staphylococcus aureus N315). purified NadD enzyme, colorimetric absorbance read-out. inhibition, % at 20 µM. actives 0.78% (n = 360,000). AID 602399, 2012; in the data active = inhibition above about 26%
# LMPTP inh = LMPTP phosphatase inhibitors, primary screen, biochemical, fluorescence intensity, uHTS. Low molecular weight phosphotyrosine protein phosphatase (Homo sapiens), P24666. recombinant LMPTP-A, OMFP fluorogenic substrate. inhibition, % at 20 µM. actives 0.22% (n = 360,000);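 active = compounds that cut the enzyme signal by at least half of the control window in the single-dose screen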;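 also: plate controls were DMSO wells with enzyme plus substrate for no effect and substrate without enzyme for full effect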
# Target sequence (P24666 whole entry, looked up): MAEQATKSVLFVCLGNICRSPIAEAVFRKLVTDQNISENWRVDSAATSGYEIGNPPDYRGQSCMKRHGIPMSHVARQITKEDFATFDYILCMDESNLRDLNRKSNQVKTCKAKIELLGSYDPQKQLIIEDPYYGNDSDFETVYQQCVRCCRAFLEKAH
#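 Test system – LMPTP-A phosphatase enzyme · Quantity – 0.625 nM LMPTP-A final · Reagent – OMFP substrate, 400 µM final · Dosing – one test concentration per compound, 20 µM, with 3% DMSO overall · Timing – 50 min enzyme reaction at room temperature, protected from light · Detection – fluorescence intensity · Controls – substrate-only low control, DMSO enzyme-plus-substrate high control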
# Scp-1 inhibitor = Scp-1 phosphatase inhibitors, primary screen, biochemical, colorimetric, uHTS; Carboxy-terminal domain RNA polymerase II polypeptide A small phosphatase 1 (Homo …; Recombinant Scp1, phosphopeptide, malachite green phosphate absorbance; inhibition, % at 20 µM; actives 0.88% (n = 340,000); AID 493091, 2011;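 active = inhibition above about 50% at 20 µM, limit read from the data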;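 also: plate controls were DMSO wells with enzyme for no effect and wells lacking enzyme for full effect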
# Target sequence (Q9GZU7 76-261 limits assumed): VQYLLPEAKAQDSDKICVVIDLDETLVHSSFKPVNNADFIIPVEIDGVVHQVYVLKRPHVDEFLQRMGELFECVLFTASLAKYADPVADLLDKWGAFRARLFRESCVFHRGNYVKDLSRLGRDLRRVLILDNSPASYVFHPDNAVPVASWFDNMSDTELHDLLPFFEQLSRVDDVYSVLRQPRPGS
#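 Times: enzyme reaction 45 min at room temperature, colour 5 min, stabilisation 30 min. Material: SCP-1 catalytic fragment, aa 76-261. Medium: Acidic Tris acetate buffer with magnesium and detergent. Signal: colorimetric free-phosphate detection, absorbance 630 nm. Read-out basis: % inhibition of SCP-1 phosphate liberation. Reagent: Phosphorylated 17-residue peptide substrate.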
# SUMO1-SIM PPI = modulators of SUMO1 protein-protein interactions, primary screen, biochemical, uHTS; Small ubiquitin-related modifier 1 (Homo sapiens), P63165; SUMO1 binding to a labelled peptide, TR-FRET, 1 h; inhibition, % at 20 µM; actives 0.33% (n = 360,000); in the data active = inhibition above about 37%
# Target sequence (P63165 whole entry, looked up): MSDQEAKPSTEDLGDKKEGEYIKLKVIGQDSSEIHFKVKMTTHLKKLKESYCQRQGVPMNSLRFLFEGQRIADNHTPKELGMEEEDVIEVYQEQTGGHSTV
# * marks the source's active call; other numbers are inactive results; x = not tested or not shown.
SMILES,STEP inh,DNMT1 block,NadD block,LMPTP inh,Scp-1 inhibitor,SUMO1-SIM PPI
CCC[n+]1c(C)sc2c3c(ccc21)CCCC3,2,33,44*,5,98*,3
COc1ccc(-c2cc(=O)oc3c(C)c(OCC(=O)Nc4cccnc4)ccc23)cc1,27,15,6,20,25,41*
CCn1c(=NC(=O)c2ccc(N3C(=O)CCC3=O)cc2)sc2c(OC)ccc(OC)c21,4,2,11,4,58*,-30
NNc1ccc([N+](=O)[O-])c2[nH][nH]c(=O)c12,96*,85*,19,84*,x,99*
N=c1c(C(=O)NCc2ccc(F)cc2)cc2c(=O)n3ccccc3nc2n1Cc1ccco1,0,9,31*,49,16,-9
COC(=O)[C@@]12C[C@@H](CC(=O)N3CCCCC3)C(=O)N(Cc3ccco3)C1=CCC(C)(C)C2,x,x,x,-1,x,-4
Cc1cccc(-c2nnc3n2N=C(c2ccc(Br)cc2)CS3)c1,x,x,x,x,39,x
COCCN(CC(=O)Nc1cccc(C)c1C)C(=O)c1cc2c(s1)CCC2,9,39,2,5,61*,9
CC(C)CCN1C(=O)c2cccc3c(N)ccc(c23)C1=O,-114,122*,-5,-5,-7,-90
Nc1cccc(N2C(=O)c3cccc4c(N)ccc(c34)C2=O)c1,-32,40,-6,-2,-8,-68
O=C(CCNS(=O)(=O)c1ccc(Br)cc1)NC1CCCCC1,-2,1,-2,0,3,1
COc1cc(/C=C2\C(=N)N3N=C(S(C)(=O)=O)SC3=NC2=O)cc(OC)c1OCCOc1ccccc1C,1,0,26*,2,10,8
CC1CC(C)CN(C(=O)CCn2c(=O)oc3ccccc32)C1 (centres undefined),-2,0,-5,-1,-10,-3
O=C(CCCN1C(=O)C(=Cc2ccc3c(c2)OCO3)SC1=S)Nc1ccc(C(=O)O)c(O)c1,-1,2,25,52*,x,-1
CC(=O)c1nn(-c2cccc(Br)c2)cc1C(=O)c1ccco1,1,3,3,1,0,-4
CC1CC(=O)c2c(cc3c(-c4c(O)cc(O)c5c(O)c6c(cc45)OC(C)CC6=O)c(O)cc(O)c3c2O)O1 (centres undefined),6,81*,28,49,15,64*
CC(C)NC(=O)C(=O)Nc1ccc2c(c1)N(S(=O)(=O)c1cccs1)CCC2,-1,-4,-8,0,-12,-3
COCCNc1nc(NCc2cnc(C)cn2)c2sccc2n1,2,-2,3,53*,x,-8
CC(C)(C)NC(=O)C1C(c2ccc(C(F)(F)F)cc2)=Nc2ccccc2N1C(=O)c1cccc(C(F)(F)F)c1 (centres undefined),x,x,x,-5,x,-4
COc1ccc(N=c2cc(-c3ccc(OC)cc3)oc3ccccc23)cc1,3,1,6,9,17,-10
CCN1/C(=C/c2cccc[n+]2C)Sc2ccc(OC)cc21,-1,1,9,2,109*,-43
Cc1ccc(CN(C(=O)c2csnn2)C(C(=O)NC2CCCC2)c2cccnc2)cc1 (centres undefined),3,0,3,-1,4,-8
O=C(Nc1sc2c(c1C(=O)O)CCCC2)C(=O)N1CCOCC1,7,-3,-2,-1,-3,-3
COc1cc([N+](=O)[O-])cc(/C=N/NC(=O)Cn2nccc2C)c1O,2,30,0,1,-11,-49
Cc1ccc(-c2nnc(-c3ccc4c(c3)OCO4)o2)cc1,-3,8,-6,7,8,68*
SMILES,STEP inh,DNMT1 block,NadD block,LMPTP inh,Scp-1 inhibitor,SUMO1-SIM PPI
C#CCOc1ccc(/C=C2/C(=O)N(c3cccc(C(=O)O)c3)N=C2C)cc1OC,7,43,-9,2,58*,35
O=C(NNC(=O)C1CCCCC1)c1ccco1,6,-1,-1,-1,-4,2
Cc1ccccc1OCC(=O)Nc1ccc(N2CCOCC2)cc1N1CCOCC1,2,-6,0,0,-5,2
CC1=NN(c2ccccc2)C(=O)/C1=C\c1ccc(Oc2ccc([N+](=O)[O-])cc2[N+](=O)[O-])cc1,2,27,30*,3,-5,16
O=C1CC(c2ccc(O)c(O)c2)Oc2c1ccc(O)c2O (centres undefined),3,43,13,60*,53*,20
Cc1ccc(NC(=O)N/C=C/c2ccco2)cc1C,2,57*,9,1,-6,15
CC(=O)c1c(C)[nH]c(C(=O)OCC(=O)c2ccc3c(c2)NC(=O)CO3)c1C,-1,-3,-2,2,-9,65*
O=C(/C=C/c1ccc(Br)cc1)NC(=O)c1ccccc1O,13,0,-2,56*,59*,21
O=C(CN1CCC(NC(=O)c2ccc(F)cc2)CC1)NCc1ccccc1F,-1,2,-2,-1,-7,0
NC(=O)c1cc(S(=O)(=O)NCc2cccc(Br)c2)cs1,6,-2,-4,0,-9,10
CCCc1cc(=O)[nH]c(SCC(=O)NN(c2ccccc2)c2ccccc2)n1,-1,-4,1,0,3,0
O=C(Cn1cnc2sc(-c3ccccc3)cc2c1=O)NCc1ccco1,-1,-4,1,-1,71*,-9
Cn1c2ccccc2c(=O)c2c(=O)n(-c3ccccc3)c(C3CCCCC3)nc21,9,12,7,2,2,9
COc1cc(/C=C2/CCC/C(=C\c3cc(O)c(OC)c(Cl)c3)C2=O)cc(Cl)c1O,-4,-26,50*,3,-7,-7
CCOC(=O)c1ccc(OCCOc2ccccc2C)cc1,3,1,-5,4,-14,8

# High-throughput results from PubChem BioAssay.
